Measurements published in PMC6510378 (Clinical and Translational Science, 2019).

Legend:
4-week toxicology = format: in vivo; conditions: 4-week toxicology data, most sensitive species (rat)
[1] = test system: hypothalamic‐pituitary‐adrenal (HPA) axis; assay: HPA axis endocrine markers; format: in vivo, human
Outline: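 Healthy young non-Japanese adults, open-label low-dose part. 0.7 or 2 mg was given as a single oral dose on day 1, then after a 6-day washout once daily. 0.4 mg was given once daily on days 1–14. 0.2 mg followed a 3 mg loading dose on day 1, days 2–14. Baseline urine endocrine markers were taken day –1. Urine cortisol came from first morning void. ACTH and DHEA-s were plasma. Follow-up sampling ran days 16–21 and day 28.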

[2] = mice, available in vivo pharmacology data; cited from earlier work
[3] = SAD study plasma PK, single oral dose, healthy young subjects; format: in vivo, human; conditions: for Cmax / Tmax / AUC(0-inf) / half-life: human, plasma, po; for AUC(0-inf): AUCinf; for half-life: t½
Outline: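 Healthy adults aged 18–55, randomized 6 active : 2 placebo per cohort, received a single fasted oral dose (1–60 mg) with 240 mL water. Serial blood was drawn predose to 72 h, plus 96 and 120 h in the 6, 30 and 60 mg cohorts. Plasma drug was measured by validated HPLC-MS/MS, with below-limit values set to zero. Dose proportionality used a power model on log-transformed dose.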

[4] = Safety and tolerability, SAD study; format: in vivo, human
Outline: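 Safety was assessed from treatment-emergent adverse events: nature, frequency, severity, onset/offset and relatedness to study drug, coded by MedDRA system organ class. Also assessed were haematology, serum chemistry, urinalysis, physical examination with vital signs, and ECGs. CNS scales used were Bond and Lader VAS, ARCI-49 and Profile of Mood States. Data were summarized descriptively.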

11β‐HSD1 = 11β‐HSD1 (Homo sapiens, UniProt P28845); assay: Urine 11β-HSD1 activity; format: in vivo
Outline: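 Hepatic 11β-HSD1 activity was taken as the urinary ratio of (5α + 5β)-tetrahydrocortisol to tetrahydrocortisone. In the single-dose study, urine was collected predose to 72 h. In the high-dose multiple-dose part, cumulative amounts excreted were measured on days 1 and 18. In the low-dose part, first morning void samples were used, with baseline on day –1 and follow-up through days 16–21 and day 28.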

11β‐HSD2 = conditions: at concentrations < 3,000 nM; ref Internal study reports 3662‐PH‐0001 and 3662‐PH‐0001‐0004; cited from earlier work
human 11β‐HSD1 = conditions: competitive binding; ref Internal study reports 3662‐PH‐0001 and 3662‐PH‐0001‐0004; cited from earlier work
[5] = 3 mg, Median, single oral dose 3 mg, n=6
[6] = 3 mg, Min–max, single oral dose 3 mg, n=6
[7] = 6 mg, Mean (SD), single oral dose 6 mg, n=6
[8] = 6 mg, Median, single oral dose 6 mg, n=6
[9] = 6 mg, Min–max, single oral dose 6 mg, n=6
[10] = 10 mg, Mean (SD), single oral dose 10 mg, n=3
[11] = 10 mg, Median, single oral dose 10 mg, n=3
[12] = 10 mg, Min–max, single oral dose 10 mg, n=3
[13] = 10 mg, Median, single oral dose 10 mg, n=6
[14] = 10 mg, Min–max, single oral dose 10 mg, n=6
[15] = 30 mg, Mean (SD), single oral dose 30 mg, n=6
[16] = 30 mg, Median, single oral dose 30 mg, n=6
[17] = 30 mg, Min–max, single oral dose 30 mg, n=6
[18] = 60 mg, Mean (SD), single oral dose 60 mg, n=6
[19] = 60 mg, Median, single oral dose 60 mg, n=6
[20] = 60 mg, Min–max, single oral dose 60 mg, n=6

Chain of 11β‐HSD1 (P28845 whole entry): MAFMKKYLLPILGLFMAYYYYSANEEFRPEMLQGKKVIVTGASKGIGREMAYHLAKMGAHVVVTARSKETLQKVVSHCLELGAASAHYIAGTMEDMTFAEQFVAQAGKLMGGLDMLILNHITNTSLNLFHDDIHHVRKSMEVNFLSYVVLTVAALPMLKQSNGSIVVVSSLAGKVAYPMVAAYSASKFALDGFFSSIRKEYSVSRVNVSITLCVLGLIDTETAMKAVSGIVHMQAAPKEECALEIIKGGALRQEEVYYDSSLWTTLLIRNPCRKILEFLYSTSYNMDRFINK

Compound: Cn1c(-c2ccc(C(N)=O)cc2F)nnc1C(C)(C)Oc1c(F)cc(Cl)cc1F [ASP3662]
- maximum recommended starting dose derived from the no observed adverse effect level (4-week toxicology): 10 mg
- effects on ACTH, DHEA‐s and 24‐hour total urine glucocorticoids ([1]; MAD part 2, low dose): activation of the HPA axis
- effect on urine cortisol levels ([1]; despite full 11β‐HSD1 inhibition, part 2 low dose): no significant effects
- minimal pharmacological active oral dose [2]: 0.03 mg/kg
- Cmax ([3]; 1 mg, Mean (SD), single oral dose 1 mg, n=6): 0.0433 ng/mL
- Cmax ([3]; 1 mg, Min–max, single oral dose 1 mg, n=6): < 0.14 ng/mL
- Tmax ([3]; 1 mg, Median, single oral dose 1 mg, n=2): 0.75 h
- Tmax ([3]; 1 mg, Min–max, single oral dose 1 mg, n=2): 0.5 to 1 h
- Cmax ([3]; 3 mg, Mean (SD), single oral dose 3 mg, n=6): 3.54 ng/mL
- Cmax [3, 5]: 1.6 ng/mL
- Cmax [3, 6]: 0.38 to 9.24 ng/mL
- Tmax [3, 5]: 2.5 h
- Tmax [3, 6]: 1 to 4.02 h
- AUC(0-inf) [3, 7]: 405 ng·h/mL
- AUC(0-inf) [3, 8]: 410 ng·h/mL
- AUC(0-inf) [3, 9]: 169 to 660 ng·h/mL
- Cmax [3, 7]: 28 ng/mL
- Cmax [3, 8]: 30.5 ng/mL
- Cmax [3, 9]: 10.8 to 43.7 ng/mL
- Tmax [3, 8]: 1.75 h
- Tmax [3, 9]: 1 to 4 h
- half-life [3, 7]: 37.7 h
- half-life [3, 8]: 37.9 h
- half-life [3, 9]: 28.5 to 46.3 h
- AUC(0-inf) [3, 10]: 858 ng·h/mL
- AUC(0-inf) [3, 11]: 953 ng·h/mL
- AUC(0-inf) [3, 12]: 620 to 1000 ng·h/mL
- Cmax ([3]; 10 mg, Mean (SD), single oral dose 10 mg, n=6): 64 ng/mL
- Cmax [3, 13]: 60.9 ng/mL
- Cmax [3, 14]: 49 to 93.6 ng/mL
- Tmax [3, 13]: 1.75 h
- Tmax [3, 14]: 1 to 6 h
- half-life [3, 10]: 19.5 h
- half-life [3, 11]: 21.9 h
- half-life [3, 12]: 13.7 to 23 h
- AUC(0-inf) [3, 15]: 3620 ng·h/mL
- AUC(0-inf) [3, 16]: 3370 ng·h/mL
- AUC(0-inf) [3, 17]: 1630 to 6770 ng·h/mL
- Cmax [3, 15]: 258 ng/mL
- Cmax [3, 16]: 239 ng/mL
- Cmax [3, 17]: 151 to 386 ng/mL
- Tmax [3, 16]: 3.5 h
- Tmax [3, 17]: 1.5 to 4 h
- half-life [3, 15]: 17.6 h
- half-life [3, 16]: 17.4 h
- half-life [3, 17]: 14.5 to 20.2 h
- AUC(0-inf) [3, 18]: 8190 ng·h/mL
- AUC(0-inf) [3, 19]: 8460 ng·h/mL
- AUC(0-inf) [3, 20]: 5440 to 12500 ng·h/mL
- Cmax [3, 18]: 595 ng/mL
- Cmax [3, 19]: 566 ng/mL
- Cmax [3, 20]: 439 to 865 ng/mL
- Tmax [3, 19]: 3.5 h
- Tmax [3, 20]: 2 to 4 h
- half-life [3, 18]: 14.8 h
- half-life [3, 19]: 14.6 h
- half-life [3, 20]: 13.1 to 17.3 h
- CL/F, Mean (SD) ([3]; single oral dose 6 mg, n=6): 18.38 (9.909) L/hour
- CL/F, Median ([3]; single oral dose 6 mg, n=6): 15.62 L/h
- CL/F, Min–max ([3]; single oral dose 6 mg, n=6): 9.09 to 35.4 L/h
- CL/F, Mean (SD) ([3]; single oral dose 10 mg, n=3): 12.20 (3.403) L/hour
- CL/F, Median ([3]; single oral dose 10 mg, n=3): 10.49 L/h
- CL/F, Min–max ([3]; single oral dose 10 mg, n=3): 9.99 to 16.1 L/h
- CL/F, Mean (SD) ([3]; single oral dose 30 mg, n=6): 10.05 (4.856) L/hour
- CL/F, Median ([3]; single oral dose 30 mg, n=6): 9.012 L/h
- CL/F, Min–max ([3]; single oral dose 30 mg, n=6): 4.43 to 18.4 L/h
- CL/F, Mean (SD) ([3]; single oral dose 60 mg, n=6): 7.933 (2.407) L/hour
- CL/F, Median ([3]; single oral dose 60 mg, n=6): 7.091 L/h
- CL/F, Min–max ([3]; single oral dose 60 mg, n=6): 4.81 to 11.0 L/h
- clinically relevant finding (vital signs) ([4]; after a single dose of 6 mg): clinically significant orthostatic hypotension
- overall safety and tolerability ([4]; single oral doses up to 60 mg): safe and well tolerated
- return of 11β‐HSD1 activity to baseline (11β‐HSD1; 16 days after discontinuation of multiple doses, even lowest dose 0.2 mg): incomplete
- dose achieving full inhibition of peripheral 11β‐HSD1 (11β‐HSD1; clinical PD data referred to in the dose rationale): 3 mg
- dose achieving full inhibition of 11β‐HSD1 (11β‐HSD1; multiple daily doses): ≥ 2 mg
- 11β‐HSD1 activity ratio at maximal inhibition (11β‐HSD1; nadir at doses of 2 mg and above): ~ 0.1 ratio
- inhibition of 11β‐HSD2 (11β‐HSD2): no inhibition
- Ki (human 11β‐HSD1): 5.3 nM
